This note sets out measurements from ChEMBL document CHEMBL1122000 (J Med Chem, 1982).

A short description of data set [1]: Partition coefficient (logP). The settings on record: octanol/water. The format is physicochemical.
Data set [2] concerns Rattus norvegicus. The data set can be described thus: Antagonistic potency of compound after oral administration in rats. The format is functional. An outline of the steps: (§1)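 Rats, 10 animals per dose level. Drugs were given as bases in saline vehicle, sc or orally. Antagonist activity was read in the hot-water tail-flick test. AD50 values were reported with limits.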
The species entered for data set [3] is Mus musculus. The data set can be described thus: Concentration required for antagonistic activity of Met-enkephalin in the mouse vas deferens at the dose ratio of 2. In kind it is functional.
The subject of data set [4] is Rattus norvegicus. The data set can be described thus: (§2) Antagonistic potency of compound after subcutaneous administration in rats. The format is functional. The essentials: as §1
The species named for data set [5] is Rattus norvegicus. The data set can be described thus: Duration of action of compound was determined at the AD99 dose level in rats. The format is functional. The essentials:
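Rats, 10 per dose level; bases in saline vehicle given sc. Antagonism was followed in the hot-water tail-flick test at the AD99 dose, which was extrapolated from AD50 values. Duration of action is given in hours.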

Data set [6] relates to Rattus norvegicus. The description is as §2. The format is functional. The source holds these as a separate data set.
Data set [7] is filed under the species Mus musculus. As to the kind of experiment: Concentration required for antagonistic activity of normorphine in the mouse vas deferens at the dose ratio of 2. In kind it is functional.
The species named for data set [8] is Mus musculus. The data set can be described thus: Concentration required for antagonistic activity of Met-enkephalin in the mouse vas deferens at the dose ratio of 2. The format is functional.
A short description of data set [9]: In vitro narcotic agonist potency of compound as ratio to normorphine (=1) was assessed in mouse vas deferens. The format is functional.
The target of data set [10] is T1, Opioid receptor (Rattus norvegicus, UniProt P33533+P34975+P33535). The data set can be described thus: Inhibition of stereospecific [3H]diprenorphine binding to opioid receptors of rat brain homogenates by 50% in the absence of Na.
The target in data set [11] is T1, Opioid receptor. The data set can be described thus: Inhibition of stereospecific [3H]diprenorphine binding to opioid receptors of rat brain homogenates by 50% in the presence of Na.

In general, logP refers to the decadic logarithm of the partition coefficient of the neutral form, usually between octanol and water. On to `O=C1CC[C@@]2(O)[C@H]3Cc4ccc(O)c5c4[C@@]2(CCN3CC2CC2)[C@H]1O5` [NALTREXONE], for which, in [1], the logP was found to be 3.047. Also, the values for the AD50 in the data set on Rattus norvegicus [2] and with Rattus norvegicus [4] were 1.35 mg/kg and 0.009 mg/kg, respectively. Further, the Concentration in the data set filed under Mus musculus [3] turned out to be 9 ng/mL; in the data set filed under Mus musculus [7], 0.165 ng/mL. This compound also yielded a Duration in the data set filed under Rattus norvegicus [5] of 5 h. The AD99 in the data set with Rattus norvegicus [6] was 0.05 mg/kg.
Consider `C=CCN1CC[C@]23c4c5ccc(O)c4O[C@H]2C(=O)CC[C@@]3(O)[C@H]1C5` [NALOXONE], for which, in data set [1] (read-out: logP), the logP was found to be 1.91. Moreover, the AD50 came to 13 mg/kg with Rattus norvegicus [2] and 0.023 mg/kg in the data set with Rattus norvegicus [4]. Besides, the Concentration in the data set listed under Mus musculus [3] is 10.1 ng/mL; in the data set listed under Mus musculus [7], 0.51 ng/mL. For the same compound, the Duration in the data set listed under Rattus norvegicus [5] is 3 h. Besides, the AD99 with Rattus norvegicus [6] was determined as 0.1 mg/kg.
Consider `C=CCN1CC[C@]23c4c5ccc(O)c4O[C@H]2C(=O)CC[C@@]3(OC)C1C5`, for which the Concentration in the data set filed under Mus musculus [8] turned out to be 7.3 ng/mL; in the data set filed under Mus musculus [7], 0.46 ng/mL. In data set [1] (read-out: logP), the logP worked out at 2.52. The AD50 in the data set on Rattus norvegicus [2] was above 30 mg/kg; with Rattus norvegicus [4], 0.041 mg/kg. Further, the Duration in the data set filed under Rattus norvegicus [5] came to 4 h. Further, in the data set on Rattus norvegicus [6], the AD99 came out at 0.15 mg/kg.
As for `C=CCN1CC[C@]23c4c5ccc(O)c4O[C@H]2C(=O)CC[C@@]3(OCC)C1C5`, the logP in [1] (read-out: logP) came to 3.05. Further, the results for the AD50 in the data set on Rattus norvegicus [2] and with Rattus norvegicus [4] were 3.8 mg/kg and 0.034 mg/kg, respectively. Besides, the Concentration was found to be 7.9 ng/mL in the data set listed under Mus musculus [3] and 0.33 ng/mL in the data set filed under Mus musculus [7]. Besides, the Duration in the data set listed under Rattus norvegicus [5] was 6 h. The AD99 in the data set on Rattus norvegicus [6] turned out to be 0.14 mg/kg.
Broadly, the IC50 is the concentration that gives 50% inhibition. As to `CCO[C@@]12CCC(=O)[C@@H]3Oc4c(O)ccc5c4[C@@]31CCN(CC1CC1)C2C5`, the Potency ratio in [9] is below 0.12. Moreover, the IC50 on Opioid receptor [10] came out at 8 nM; at Opioid receptor [11], 3.8 nM. Besides, the logP in data set [1] (read-out: logP) turned out to be 3.58. In addition, the AD50 in the data set with Rattus norvegicus [2] turned out to be 1.5 mg/kg; in the data set on Rattus norvegicus [4] it was 0.005 mg/kg. For the same compound, the Concentration stood at 4.1 ng/mL in the data set filed under Mus musculus [3] and 0.07 ng/mL in the data set listed under Mus musculus [7]. In the data set filed under Rattus norvegicus [5], this compound returned a Duration of 4 h. For the same compound, the AD99 with Rattus norvegicus [6] is 0.14 mg/kg.
On to `CO[C@@]12CCC(=O)[C@@H]3Oc4c(O)ccc5c4[C@@]31CCN(CC1CC1)[C@@H]2C5`, for which the Potency ratio in data set [9] is recorded as below 0.063. For the same compound, the IC50 on Opioid receptor [10] was 18 nM; on Opioid receptor [11] it was 16 nM. Moreover, the logP in data set [1] (read-out: logP) amounted to 3.05. For the same compound, the values for the AD50 in the data set on Rattus norvegicus [2] and with Rattus norvegicus [4] were 4.4 mg/kg and 0.019 mg/kg, respectively. For the same compound, the Concentration is 11.5 ng/mL in the data set listed under Mus musculus [3] and 0.26 ng/mL in the data set listed under Mus musculus [7]. The same compound returned a Duration in the data set filed under Rattus norvegicus [5] of 8 h. Further, the AD99 in the data set on Rattus norvegicus [6] was determined as 0.25 mg/kg.
